Reference: paper PMC6018888 (Drug Design, Development and Therapy, 2018)

Columns and labels:
Assay type in all cases: in vivo, human
[1] = Verinurad urinary pharmacokinetics; conditions: for CLR0–24 / fe0–24: Japanese subjects, geometric mean (95% CI)
serum urate (sUA) = assay: Pharmacodynamics: serum urate; conditions: for mean reduction of serum urate after 24 hours: multiple verinurad 10 mg doses
Method in brief: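 Healthy males (screening sUA >4.5 mg/dL) took oral modified-release 2.5 mg tablets or placebo (6:2 per panel) once daily for 7 days (days 6–12), after a moderate-fat breakfast. Japanese panels received 2.5–15 mg and non-Asian subjects 10 mg. Serum sampled predose days 1, 6 and 8–12, then to 72 h (day 12). Maximum percent change from baseline and its timing were read directly from concentration–time data.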

[2] = system: urinary excretion of uric acid; assay: Pharmacodynamics: urinary uric acid excretion; conditions: for CLUR0–24 / FEUA0–24: mean (95% CI); for percent change from baseline in AeUR over 0–6 hours: non-Asian subjects
Method in brief: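 Total-catch urine was collected at 6- or 12-h intervals from predose to 72 h after dosing on days 1 (fasted ≥10 h, no food 4 h postdose) and 12, and to 24 h on day 6 (fed). Urine uric acid, urine creatinine and serum creatinine were measured. CLUR0–24 = urinary uric acid amount ÷ urate AUC0–24. FEUA0–24 = CLUR0–24 ÷ creatinine clearance × 100.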

[3] = system: healthy Japanese and non-Asian adult male subjects; assay: Safety and tolerability assessment; conditions: for incidence of TEAEs: 10 mg dose level
Method in brief: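 Adverse events were assessed daily in all dosed subjects, graded by Rheumatology Common Toxicity Criteria v2.0, with relatedness judged by the investigator. Clinical laboratory samples were taken at screening, admission, days 2, 5, 7 and 13, and at follow-up. Supine vital signs and oral temperature were measured at set times. Physical examination and 12-lead ECG were done at screening and follow-up.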

[4] = 2.5 mg single dose, fasted, day 1
[5] = 5 mg once daily multiple doses, fed, day 12
[6] = 5 mg single dose, fasted, day 1
[7] = 10 mg once daily multiple doses, fed, day 12
[8] = 10 mg single dose, fasted, day 1
[9] = 15 mg once daily multiple doses, fed, day 12
[10] = 15 mg single dose, fasted, day 1
[11] = Japanese subjects, 2.5 mg multiple once-daily doses, fed
[12] = Japanese subjects, 5 mg multiple once-daily doses, fed
[13] = Japanese subjects, 10 mg multiple once-daily doses, fed
[14] = Japanese subjects, 15 mg multiple once-daily doses, fed
[15] = non-Asian subjects, 10 mg multiple once-daily dosing, fed
[16] = Japanese subjects, 2.5 mg multiple dose, fed
[17] = Japanese subjects, 2.5 mg single dose, fasted
[18] = Japanese subjects, 2.5 mg single dose, fed
[19] = Japanese subjects, 5 mg multiple dose, fed
[20] = Japanese subjects, 5 mg single dose, fasted
[21] = Japanese subjects, 5 mg single dose, fed
[22] = Japanese subjects, 10 mg multiple dose, fed
[23] = Japanese subjects, 10 mg single dose, fasted
[24] = Japanese subjects, 10 mg single dose, fed
[25] = Japanese subjects, 15 mg multiple dose, fed
[26] = Japanese subjects, 15 mg single dose, fasted
[27] = Japanese subjects, 15 mg single dose, fed
[28] = Non-Asian subjects, 10 mg multiple dose, fed
[29] = Non-Asian subjects, 10 mg single dose, fasted
[30] = Non-Asian subjects, 10 mg single dose, fed
[31] = Japanese subjects, pooled verinurad (n=24)
[32] = Non-Asian subjects, pooled verinurad (n=6)

CC(C)(Sc1ccncc1-c1ccc(C#N)c2ccccc12)C(=O)O [verinurad]
CLR0–24 [1, 4]: 16.1 (9.41–27.6) mL/min
fe0–24 [1, 4]: 0.896 (0.620–1.29) %
CLR0–24 ([1]; 2.5 mg single dose, fed, day 6): 15.7 (9.54–25.8) mL/min
fe0–24 ([1]; 2.5 mg single dose, fed, day 6): 1.27 (0.659–2.47) %
CLR0–24 [1, 5]: 17.0 (11.8–24.5) mL/min
fe0–24 [1, 5]: 1.65 (0.959–2.84) %
CLR0–24 [1, 6]: 16.4 (11.3–23.7) mL/min
fe0–24 [1, 6]: 0.640 (0.279–1.47) %
CLR0–24 ([1]; 5 mg single dose, fed, day 6): 15.1 (11.8–19.3) mL/min
fe0–24 ([1]; 5 mg single dose, fed, day 6): 1.09 (0.730–1.64) %
CLR0–24 [1, 7]: 17.0 (9.43–25.4) mL/min
fe0–24 [1, 7]: 1.77 (1.38–2.25) %
CLR0–24 [1, 8]: 13.1 (10.1–16.9) mL/min
fe0–24 [1, 8]: 0.733 (0.558–0.964) %
fe0–24 ([1]; 10 mg single dose, fed, day 6): 1.63 (1.24–2.16) %
CLR0–24 [1, 9]: 16.0 (8.22–31.3) mL/min
fe0–24 [1, 9]: 1.83 (1.23–2.73) %
CLR0–24 [1, 10]: 9.30 (5.46–15.9) mL/min
fe0–24 [1, 10]: 0.788 (0.424–1.45) %
CLR0–24 ([1]; 15 mg single dose, fed, day 6): 12.0 (6.06–23.7) mL/min
fe0–24 ([1]; 15 mg single dose, fed, day 6): 1.14 (0.907–1.45) %
renal clearance GMR, Japanese vs non-Asian ([1]; multiple dosing, 90% CI 79.7–126): 100%
fraction of drug excreted in urine GMR, Japanese vs non-Asian ([1]; multiple dosing, 90% CI 98.7–153): 123%
renal clearance GMR, Japanese vs non-Asian ([1]; single dose, fasted, 90% CI 53.7–91.4): 70.0%
fraction of drug excreted in urine GMR, Japanese vs non-Asian ([1]; single dose, fasted, 90% CI 70.9–124): 93.7%
renal clearance GMR, Japanese vs non-Asian ([1]; single dose, fed, 90% CI 65.0–101): 80.9%
fraction of drug excreted in urine GMR, Japanese vs non-Asian ([1]; single dose, fed, 90% CI 107–191): 143%
time of maximum reduction in sUA (serum urate (sUA); Japanese and non-Asian subjects, multiple once-daily doses, fed): ≤ 12 hours postdose
sUA least square mean maximum percent change from baseline at 12 hours (serum urate (sUA); [11]): −31%
sUA percent change from baseline at 24 hours (serum urate (sUA); [11]): −16%
sUA least square mean maximum percent change from baseline at 12 hours (serum urate (sUA); [12]): −50%
sUA percent change from baseline at 24 hours (serum urate (sUA); [12]): −31%
sUA least square mean maximum percent change from baseline at 12 hours (serum urate (sUA); [13]): −62%
sUA percent change from baseline at 24 hours (serum urate (sUA); [13]): −46%
sUA concentration at maximum reduction (serum urate (sUA); [14]): < 2 mg/dL
sUA least square mean maximum percent change from baseline at 12 hours (serum urate (sUA); [14]): −74%
sUA percent change from baseline at 24 hours (serum urate (sUA); [14]): −55%
mean reduction of serum urate after 24 hours (serum urate (sUA); Japanese subjects): 46%
sUA maximum percent change from baseline (serum urate (sUA); [15]): −58%
sUA percent change from baseline at 24 hours postdose (serum urate (sUA); [15]): −44%
mean reduction of serum urate after 24 hours (serum urate (sUA); non-Asian subjects): 44%
CLUR0–24 [2, 16]: 12.2 (10.3–14.2) mL/min
FEUA0–24 [2, 16]: 7.57 (6.74–8.41) %
CLUR0–24 [2, 17]: 7.82 (6.90–8.74) mL/min
FEUA0–24 [2, 17]: 7.72 (6.01–9.43) %
CLUR0–24 [2, 18]: 11.4 (9.74–13.0) mL/min
FEUA0–24 [2, 18]: 7.75 (6.80–8.70) %
percent change from baseline in AeUR, 0–6 hour interval ([2]; Japanese subjects, 2.5 mg, day 1 (fasted)): 18%
percent change from baseline in AeUR, 0–6 hour interval ([2]; Japanese subjects, 2.5 mg, day 6 (fed)): 62%
percent change from baseline in AeUR, 0–6 hour interval ([2]; Japanese subjects, 2.5 mg, day 12 (steady-state, fed)): −17%
CLUR0–24 [2, 19]: 13.7 (9.35–18.1) mL/min
FEUA0–24 [2, 19]: 14.5 (9.93–19.1) %
CLUR0–24 [2, 20]: 10.9 (8.88–12.9) mL/min
FEUA0–24 [2, 20]: 9.05 (7.20–10.9) %
CLUR0–24 [2, 21]: 16.0 (11.7–20.3) mL/min
FEUA0–24 [2, 21]: 11.2 (7.42–14.9) %
percent change from baseline in AeUR, 0–6 hour interval ([2]; Japanese subjects, 5 mg, day 1 (fasted)): 59%
percent change from baseline in AeUR, 0–6 hour interval ([2]; Japanese subjects, 5 mg, day 6 (fed)): 114%
percent change from baseline in AeUR, 0–6 hour interval ([2]; Japanese subjects, 5 mg, day 12 (steady-state, fed)): −35%
CLUR0–24 [2, 22]: 19.7 (16.7–22.7) mL/min
FEUA0–24 [2, 22]: 13.7 (10.8–16.6) %
CLUR0–24 [2, 23]: 14.3 (10.7–17.9) mL/min
FEUA0–24 [2, 23]: 10.8 (7.87–13.6) %
CLUR0–24 [2, 24]: 16.0 (9.88–22.1) mL/min
FEUA0–24 [2, 24]: 20.5 (11.3–29.6) %
percent change from baseline in AeUR, 0–6 hour interval ([2]; Japanese subjects, 10 mg, day 1 (fasted)): 114%
percent change from baseline in AeUR, 0–6 hour interval ([2]; Japanese subjects, 10 mg, day 6 (fed)): 131%
percent change from baseline in AeUR, 0–6 hour interval ([2]; Japanese subjects, 10 mg, day 12 (steady-state, fed)): −33%
CLUR0–24 [2, 25]: 23.9 (14.9–32.9) mL/min
FEUA0–24 [2, 25]: 16.0 (10.7–21.2) %
CLUR0–24 [2, 26]: 15.0 (6.40–23.6) mL/min
FEUA0–24 [2, 26]: 14.5 (7.08–22.0) %
CLUR0–24 [2, 27]: 12.1 (4.04–20.2) mL/min
FEUA0–24 [2, 27]: 9.61 (2.96–16.3) %
percent change from baseline in AeUR, 0–6 hour interval ([2]; Japanese subjects, 15 mg, day 1 (fasted)): 77%
percent change from baseline in AeUR, 0–6 hour interval ([2]; Japanese subjects, 15 mg, day 6 (fed)): 49%
percent change from baseline in AeUR, 0–6 hour interval ([2]; Japanese subjects, 15 mg, day 12 (steady-state, fed)): 6%
CLUR0–24 [2, 28]: 20.6 (13.7–27.4) mL/min
FEUA0–24 [2, 28]: 13.2 (8.45–17.9) %
CLUR0–24 [2, 29]: 15.3 (7.35–23.3) mL/min
FEUA0–24 [2, 29]: 10.4 (4.84–16.0) %
CLUR0–24 [2, 30]: 18.6 (8.95–28.2) mL/min
FEUA0–24 [2, 30]: 11.7 (6.44–17.0) %
percent change from baseline in AeUR over 0–6 hours ([2]; 10 mg, day 1): 70%
percent change from baseline in AeUR over 0–6 hours ([2]; 10 mg, day 6): 141%
percent change from baseline in AeUR over 0–6 hours ([2]; 10 mg, day 12): -41%
AE possibly related to study drug, severe severity/life-threatening [3, 31]: 0 n (%) [events]
Any AE, severe severity/life-threatening [3, 31]: 0 n (%) [events]
SAEs [3, 31]: 0 n (%) [events]
incidence of TEAEs ([3]; Japanese subjects): 2 n
AE possibly related to study drug, moderate severity [3, 32]: 0 n (%) [events]
AE possibly related to study drug, severe severity/life-threatening [3, 32]: 0 n (%) [events]
Any AE, severe severity/life-threatening [3, 32]: 0 n (%) [events]
SAEs [3, 32]: 0 n (%) [events]
Subjects withdrawn due to AEs [3, 32]: 0 n (%) [events]
serum chemistry, hematology, coagulation, urinalysis parameters ([3]; all subjects): No safety concerns were identified
vital signs, 12-lead electrocardiograms, physical examinations ([3]; all subjects): No clinically significant findings
deaths, serious AEs, significant AEs of interest ([3]; all subjects, during the study): No deaths, other serious AEs, or other significant AEs of interest were reported
tolerability ([3]; healthy male Japanese and non-Asian subjects, single and multiple once-daily doses 2.5 to 15 mg): well tolerated
incidence of TEAEs ([3]; non-Asian subjects): 2 n
serum creatinine elevation ([3]; one subject, 3 days after a single 2.5 mg dose, resolved by day 14): 1.5 × baseline
TEAE of moderate severity ([3]; one subject, day 13 following daily dosing with 10 mg, unlikely to be related): moderately severe muscle strain
